The text below walks through data of ChEMBL document CHEMBL2384909, “Development of Novel Alkene Oxindole Derivatives As Orally Efficacious AMP-Activated Protein Kinase Activators” (ACS Med Chem Lett, 2013).

In data set [1] the target is Maternal embryonic leucine zipper kinase (Homo sapiens) (UniProt Q14680). Nature of the data set: Activity at MELK (unknown origin).
Data set [2] in a line: Oral bioavailability in Wistar rat at 10 mg/kg by LC-MS/MS analysis. It counts as ADME, organism-based. The note with it: in vivo.
Data set [3] in a line: AUC (0 to infinity) in Wistar rat at 2 mg/kg, iv by LC-MS/MS analysis. The format is ADME, organism-based. Also on record: time infinity, dose 2 mg/kg, route intravenous. To be noted: plasma.
Data set [4] in a line: AUC (0 to 24 hrs) in Wistar rat at 10 mg/kg, po by LC-MS/MS analysis. Also on record: time < 24 hr, dose 10 mg/kg, route oral. It counts as ADME, organism-based. To be noted: plasma.
Data set [5] has as its target T1, Inhibitor of nuclear factor kappa-B kinase subunit beta (Homo sapiens) (UniProt O14920).
T1 sequence (whole entry): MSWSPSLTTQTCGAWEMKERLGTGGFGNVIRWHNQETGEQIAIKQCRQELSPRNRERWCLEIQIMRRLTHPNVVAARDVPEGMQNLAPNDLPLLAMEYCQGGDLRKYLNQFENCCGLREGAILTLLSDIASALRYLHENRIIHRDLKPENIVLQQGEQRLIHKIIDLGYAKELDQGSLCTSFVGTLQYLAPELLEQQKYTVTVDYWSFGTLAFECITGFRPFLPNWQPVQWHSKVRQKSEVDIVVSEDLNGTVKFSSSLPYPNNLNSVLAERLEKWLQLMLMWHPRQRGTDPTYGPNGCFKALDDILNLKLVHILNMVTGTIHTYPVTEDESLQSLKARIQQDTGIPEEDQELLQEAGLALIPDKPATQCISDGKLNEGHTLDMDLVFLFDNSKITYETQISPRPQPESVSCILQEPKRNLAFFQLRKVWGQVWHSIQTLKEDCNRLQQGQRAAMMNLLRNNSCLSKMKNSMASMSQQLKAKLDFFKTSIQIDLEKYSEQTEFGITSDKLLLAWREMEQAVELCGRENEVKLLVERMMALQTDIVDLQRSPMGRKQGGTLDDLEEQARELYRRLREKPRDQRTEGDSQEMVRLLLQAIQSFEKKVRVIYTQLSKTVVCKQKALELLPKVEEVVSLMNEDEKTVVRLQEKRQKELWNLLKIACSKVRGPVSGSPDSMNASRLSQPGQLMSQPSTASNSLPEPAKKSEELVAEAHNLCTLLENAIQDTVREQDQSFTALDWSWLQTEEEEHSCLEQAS
Nature of the data set: Activity at IKKbeta (unknown origin).

For data set [6], the target named is T2, Aurora kinase A (Homo sapiens) (UniProt O14965).
T2 sequence (whole entry): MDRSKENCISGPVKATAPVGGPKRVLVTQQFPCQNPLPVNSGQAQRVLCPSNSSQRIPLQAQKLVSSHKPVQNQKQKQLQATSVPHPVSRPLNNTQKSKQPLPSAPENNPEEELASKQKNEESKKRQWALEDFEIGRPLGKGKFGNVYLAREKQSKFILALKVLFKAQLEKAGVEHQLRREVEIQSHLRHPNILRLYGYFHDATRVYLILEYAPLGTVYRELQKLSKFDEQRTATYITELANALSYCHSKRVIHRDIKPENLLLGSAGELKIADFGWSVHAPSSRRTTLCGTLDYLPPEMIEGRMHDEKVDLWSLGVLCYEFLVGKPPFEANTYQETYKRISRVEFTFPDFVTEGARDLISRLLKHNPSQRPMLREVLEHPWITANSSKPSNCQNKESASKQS
Nature of the data set: Activity at Aurora A (unknown origin).

The nature of data set [7]: Plasma concentration in Wistar rat at 10 mg/kg, po after 4 hrs by LC-MS/MS analysis. The format is ADME, organism-based. Further details: dose 10 mg/kg, route oral.
Data set [8] addresses Glycogen synthase kinase-3 beta (Homo sapiens) (UniProt P49841). Nature of the data set: Activity at GSK3beta (unknown origin).
Data set [9] relates to Mus musculus. Nature of the data set: Antidiabetic activity in diet-induced obese C57BL/6J mouse assessed as improved glucose tolerance at 50 to 150 mg/kg, po qd for 4 weeks by glucose tolerance test.
Data set [10] concerns Mus musculus. Nature of the data set: Upregulation of PDK4 gene expression in C57BL/6J mouse muscles at 15 to 150 mg/kg, po. To be noted: Muscle tissue. The format is functional, organism-based.
For a further data set, the target named is Cytochrome P450 2C9 (Homo sapiens, UniProt P11712). Nature of the data set: Inhibition of CYP2C9 (unknown origin). The format is ADME.
Chain of Cytochrome P450 2C9 (P11712 whole entry): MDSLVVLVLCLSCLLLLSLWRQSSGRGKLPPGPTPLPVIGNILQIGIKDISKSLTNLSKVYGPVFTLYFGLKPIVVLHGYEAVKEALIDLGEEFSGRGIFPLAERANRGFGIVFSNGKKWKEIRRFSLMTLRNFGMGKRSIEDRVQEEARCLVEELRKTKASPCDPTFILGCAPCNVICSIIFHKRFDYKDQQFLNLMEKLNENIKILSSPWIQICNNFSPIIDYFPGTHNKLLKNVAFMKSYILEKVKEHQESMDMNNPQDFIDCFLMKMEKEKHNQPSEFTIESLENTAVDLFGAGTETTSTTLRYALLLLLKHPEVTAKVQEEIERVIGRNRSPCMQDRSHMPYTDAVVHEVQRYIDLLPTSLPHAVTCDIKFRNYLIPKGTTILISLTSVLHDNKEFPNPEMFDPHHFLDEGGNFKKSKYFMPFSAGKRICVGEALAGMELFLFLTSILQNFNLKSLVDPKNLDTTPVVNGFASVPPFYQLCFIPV
Data set [11] concerns Mus musculus. Nature of the data set: Antidiabetic activity in diet-induced obese C57BL/6J mouse assessed as reduction in plasma triglyceride at 15 mg/kg, po qd for 4 weeks (reference value: 0.62 +/- 0.02 mM). It counts as functional.
The target of data set [12] is Voltage-gated inwardly rectifying potassium channel KCNH2 (Homo sapiens, UniProt Q12809). Nature of the data set: Inhibition of human ERG.
Chain of Voltage-gated inwardly rectifying potassium channel KCNH2 (Q12809 whole entry): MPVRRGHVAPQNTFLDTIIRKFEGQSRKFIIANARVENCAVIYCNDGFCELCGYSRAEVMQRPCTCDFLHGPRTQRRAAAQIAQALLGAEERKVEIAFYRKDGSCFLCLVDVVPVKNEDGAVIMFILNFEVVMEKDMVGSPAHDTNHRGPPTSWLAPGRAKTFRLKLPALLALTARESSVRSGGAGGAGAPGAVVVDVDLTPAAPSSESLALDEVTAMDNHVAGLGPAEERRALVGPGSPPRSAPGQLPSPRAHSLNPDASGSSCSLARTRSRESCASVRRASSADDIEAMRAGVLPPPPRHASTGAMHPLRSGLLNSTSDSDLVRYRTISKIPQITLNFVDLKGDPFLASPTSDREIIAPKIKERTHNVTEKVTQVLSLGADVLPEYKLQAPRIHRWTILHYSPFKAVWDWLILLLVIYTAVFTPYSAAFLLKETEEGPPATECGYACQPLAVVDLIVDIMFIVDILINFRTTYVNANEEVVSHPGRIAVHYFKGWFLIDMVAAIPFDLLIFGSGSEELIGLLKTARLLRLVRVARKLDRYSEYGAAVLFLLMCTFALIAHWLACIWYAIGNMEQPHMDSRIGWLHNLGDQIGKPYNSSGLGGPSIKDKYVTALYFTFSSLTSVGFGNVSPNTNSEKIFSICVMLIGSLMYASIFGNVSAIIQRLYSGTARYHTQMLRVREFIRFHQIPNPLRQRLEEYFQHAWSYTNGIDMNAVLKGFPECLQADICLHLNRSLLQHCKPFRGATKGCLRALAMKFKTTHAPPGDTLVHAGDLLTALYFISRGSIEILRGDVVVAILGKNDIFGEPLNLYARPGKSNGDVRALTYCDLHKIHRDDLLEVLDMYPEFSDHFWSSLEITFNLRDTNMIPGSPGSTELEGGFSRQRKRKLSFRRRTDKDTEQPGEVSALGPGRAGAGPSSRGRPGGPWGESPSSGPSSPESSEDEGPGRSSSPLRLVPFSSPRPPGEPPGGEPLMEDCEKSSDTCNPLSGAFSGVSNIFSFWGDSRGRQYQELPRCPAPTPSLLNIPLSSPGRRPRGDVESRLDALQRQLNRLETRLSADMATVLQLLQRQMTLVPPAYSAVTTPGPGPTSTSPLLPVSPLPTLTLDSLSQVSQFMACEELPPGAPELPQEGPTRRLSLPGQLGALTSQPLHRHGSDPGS
The nature of data set [13]: Terminal half life in Wistar rat at 2 mg/kg, iv by LC-MS/MS analysis. It counts as ADME, organism-based. Also on record: dose 2 mg/kg, route intravenous. The note with it: in vivo, read-out: beta t1/2 (converted).
In the next data set the target is AMPK alpha2/beta1/gamma1 (Homo sapiens, UniProt P54619+P54646+Q9Y478). Nature of the data set: Activation of recombinant AMPK alpha2beta1gamma1 (unknown origin) after 2 hrs by scintillation proximity assay. It counts as protein-complex assay. In a few lines: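 Activation of bacterially expressed AMPK α2β1γ1 was measured by scintillation proximity assay. Efficacy is expressed relative to AMP.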
Chain of AMPK alpha2/beta1/gamma1 (P54646 whole entry): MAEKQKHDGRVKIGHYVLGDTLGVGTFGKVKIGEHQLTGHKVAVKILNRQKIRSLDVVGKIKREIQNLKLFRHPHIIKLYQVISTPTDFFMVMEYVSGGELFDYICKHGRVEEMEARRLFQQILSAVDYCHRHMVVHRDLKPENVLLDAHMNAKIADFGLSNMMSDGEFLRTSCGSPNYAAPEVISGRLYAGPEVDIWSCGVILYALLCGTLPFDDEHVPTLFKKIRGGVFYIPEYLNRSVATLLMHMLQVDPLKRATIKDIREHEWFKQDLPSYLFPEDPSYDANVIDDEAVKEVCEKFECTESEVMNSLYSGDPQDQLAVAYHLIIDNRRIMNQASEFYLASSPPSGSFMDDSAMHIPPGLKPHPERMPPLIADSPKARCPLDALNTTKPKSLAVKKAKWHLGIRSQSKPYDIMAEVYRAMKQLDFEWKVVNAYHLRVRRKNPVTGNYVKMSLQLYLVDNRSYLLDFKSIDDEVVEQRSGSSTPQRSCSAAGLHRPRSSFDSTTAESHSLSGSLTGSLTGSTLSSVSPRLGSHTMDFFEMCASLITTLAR
Chain of AMPK alpha2/beta1/gamma1 (P54619 whole entry): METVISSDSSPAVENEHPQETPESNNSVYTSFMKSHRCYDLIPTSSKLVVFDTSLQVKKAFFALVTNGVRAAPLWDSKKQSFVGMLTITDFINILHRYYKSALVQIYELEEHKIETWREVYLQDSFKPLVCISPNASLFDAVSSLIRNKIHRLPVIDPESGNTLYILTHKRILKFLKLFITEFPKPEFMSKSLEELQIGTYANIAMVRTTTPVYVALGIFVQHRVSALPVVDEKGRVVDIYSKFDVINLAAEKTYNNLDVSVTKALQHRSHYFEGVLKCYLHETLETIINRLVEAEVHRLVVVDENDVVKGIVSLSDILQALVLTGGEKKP
Chain of AMPK alpha2/beta1/gamma1 (Q9Y478 whole entry): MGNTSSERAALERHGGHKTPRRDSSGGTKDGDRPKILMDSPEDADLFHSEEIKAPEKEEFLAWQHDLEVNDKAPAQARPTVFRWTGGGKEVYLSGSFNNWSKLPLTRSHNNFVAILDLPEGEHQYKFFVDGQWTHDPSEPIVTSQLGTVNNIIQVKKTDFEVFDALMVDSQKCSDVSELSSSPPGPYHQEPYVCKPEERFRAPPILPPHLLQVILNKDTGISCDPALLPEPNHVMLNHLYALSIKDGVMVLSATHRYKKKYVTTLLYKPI
Background: Scintillation proximity formats need no separation of bound from free tracer.

A short description of data set [14]: AUC (0 to 24 hrs) in Wistar rat at 2 mg/kg, iv by LC-MS/MS analysis. The format is ADME, organism-based. To be noted: plasma. Further details: time < 24 hr, dose 2 mg/kg, route intravenous.
Data set [15] concerns L6. Nature of the data set: Activation of AMPK in rat L6 cells assessed as stimulation of glucose uptake after 15 mins. The format is cell-based.
For data set [16], the system named is Mus musculus. Nature of the data set: Upregulation of PGC1alpha gene expression in C57BL/6J mouse muscles at 15 to 150 mg/kg, po. It counts as functional, organism-based. The note with it: Muscle tissue.
Another data set deals with Cytochrome P450 2D6 (Homo sapiens, UniProt P10635). Nature of the data set: Inhibition of CYP2D6 (unknown origin). It counts as ADME.
Chain of Cytochrome P450 2D6 (P10635 whole entry): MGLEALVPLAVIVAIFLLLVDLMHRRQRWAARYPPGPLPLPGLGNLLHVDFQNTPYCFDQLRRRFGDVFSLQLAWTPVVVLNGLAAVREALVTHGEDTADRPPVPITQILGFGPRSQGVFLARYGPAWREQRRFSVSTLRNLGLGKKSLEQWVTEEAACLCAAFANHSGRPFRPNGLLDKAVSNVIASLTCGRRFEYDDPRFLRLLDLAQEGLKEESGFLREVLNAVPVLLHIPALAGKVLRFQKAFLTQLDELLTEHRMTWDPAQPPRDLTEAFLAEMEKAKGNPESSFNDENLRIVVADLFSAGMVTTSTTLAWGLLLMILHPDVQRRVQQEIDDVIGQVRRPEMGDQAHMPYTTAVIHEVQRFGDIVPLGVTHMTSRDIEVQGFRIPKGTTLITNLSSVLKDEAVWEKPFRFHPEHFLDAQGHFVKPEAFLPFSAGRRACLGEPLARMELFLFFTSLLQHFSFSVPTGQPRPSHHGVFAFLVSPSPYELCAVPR
The nature of data set [17]: Half life in Wistar rat at 10 mg/kg, po by LC-MS/MS analysis. It counts as ADME, organism-based. Further details: dose 10 mg/kg, route oral. To be noted: in vivo.
The target in another data set is Cytochrome P450 2C19 (Homo sapiens, UniProt P33261). Nature of the data set: Inhibition of CYP2C19 (unknown origin). It counts as ADME.
Chain of Cytochrome P450 2C19 (P33261 whole entry): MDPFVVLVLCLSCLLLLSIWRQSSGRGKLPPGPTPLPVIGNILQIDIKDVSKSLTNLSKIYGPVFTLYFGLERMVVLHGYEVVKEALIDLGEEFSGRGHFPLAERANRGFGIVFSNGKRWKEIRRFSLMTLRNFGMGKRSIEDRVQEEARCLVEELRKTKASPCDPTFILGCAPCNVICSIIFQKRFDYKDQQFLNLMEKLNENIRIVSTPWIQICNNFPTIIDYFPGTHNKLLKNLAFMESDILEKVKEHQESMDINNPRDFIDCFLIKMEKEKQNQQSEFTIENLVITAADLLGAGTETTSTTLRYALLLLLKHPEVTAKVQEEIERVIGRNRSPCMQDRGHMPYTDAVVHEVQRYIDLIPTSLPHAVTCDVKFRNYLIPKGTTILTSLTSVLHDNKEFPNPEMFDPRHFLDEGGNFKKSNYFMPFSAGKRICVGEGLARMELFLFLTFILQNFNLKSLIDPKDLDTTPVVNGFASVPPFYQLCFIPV
Data set [18] deals with L6. Nature of the data set: Induction of AMPK phosphorylation in rat L6 cells by Western blotting analysis. It counts as cell-based.
For another data set, the target named is T3, Cytochrome P450 1A2 (Homo sapiens, UniProt P05177).
T3 sequence (P05177 whole entry): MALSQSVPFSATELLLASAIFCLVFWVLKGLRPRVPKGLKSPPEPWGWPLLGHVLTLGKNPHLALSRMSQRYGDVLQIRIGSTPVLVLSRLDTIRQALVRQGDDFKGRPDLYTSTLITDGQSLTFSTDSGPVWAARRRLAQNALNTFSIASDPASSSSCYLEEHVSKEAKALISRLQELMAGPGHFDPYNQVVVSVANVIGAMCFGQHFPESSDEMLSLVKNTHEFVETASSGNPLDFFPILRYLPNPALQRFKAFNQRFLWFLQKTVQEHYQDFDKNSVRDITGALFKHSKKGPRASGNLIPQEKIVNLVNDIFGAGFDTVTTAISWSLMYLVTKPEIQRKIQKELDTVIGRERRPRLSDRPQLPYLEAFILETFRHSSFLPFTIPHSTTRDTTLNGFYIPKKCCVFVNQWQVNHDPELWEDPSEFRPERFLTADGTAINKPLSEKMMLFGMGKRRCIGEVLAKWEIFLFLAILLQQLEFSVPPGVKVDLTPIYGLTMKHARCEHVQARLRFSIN
Nature of the data set: Inhibition of CYP1A2 (unknown origin). It counts as ADME.

SMILES strings stand for the structures. pEC50, pIC50: −log10 of the molar value. The source made the active and inactive calls. The calls are words filed in the database; no cut-off is given here. A value given as a limit tells only on which side of the number the result lay.

Chain of Maternal embryonic leucine zipper kinase (Homo sapiens) (Q14680 whole entry, looked up): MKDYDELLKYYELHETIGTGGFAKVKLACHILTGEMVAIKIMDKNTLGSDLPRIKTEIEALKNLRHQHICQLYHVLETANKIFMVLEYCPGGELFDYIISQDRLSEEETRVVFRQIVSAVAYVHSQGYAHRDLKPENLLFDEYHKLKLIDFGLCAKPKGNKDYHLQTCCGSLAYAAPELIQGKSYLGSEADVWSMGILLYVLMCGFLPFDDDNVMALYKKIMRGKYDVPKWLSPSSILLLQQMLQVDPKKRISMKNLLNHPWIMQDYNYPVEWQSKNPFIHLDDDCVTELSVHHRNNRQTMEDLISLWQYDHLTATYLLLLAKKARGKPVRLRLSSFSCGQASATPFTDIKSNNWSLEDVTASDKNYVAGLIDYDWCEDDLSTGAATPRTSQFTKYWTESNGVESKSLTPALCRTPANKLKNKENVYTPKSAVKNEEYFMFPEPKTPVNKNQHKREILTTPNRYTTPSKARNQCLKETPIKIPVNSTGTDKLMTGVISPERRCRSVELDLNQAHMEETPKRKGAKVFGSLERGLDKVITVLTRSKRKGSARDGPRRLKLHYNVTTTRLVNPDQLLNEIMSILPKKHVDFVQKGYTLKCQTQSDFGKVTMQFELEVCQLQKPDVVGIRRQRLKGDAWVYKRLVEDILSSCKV
Chain of Glycogen synthase kinase-3 beta (Homo sapiens) (P49841 whole entry, looked up): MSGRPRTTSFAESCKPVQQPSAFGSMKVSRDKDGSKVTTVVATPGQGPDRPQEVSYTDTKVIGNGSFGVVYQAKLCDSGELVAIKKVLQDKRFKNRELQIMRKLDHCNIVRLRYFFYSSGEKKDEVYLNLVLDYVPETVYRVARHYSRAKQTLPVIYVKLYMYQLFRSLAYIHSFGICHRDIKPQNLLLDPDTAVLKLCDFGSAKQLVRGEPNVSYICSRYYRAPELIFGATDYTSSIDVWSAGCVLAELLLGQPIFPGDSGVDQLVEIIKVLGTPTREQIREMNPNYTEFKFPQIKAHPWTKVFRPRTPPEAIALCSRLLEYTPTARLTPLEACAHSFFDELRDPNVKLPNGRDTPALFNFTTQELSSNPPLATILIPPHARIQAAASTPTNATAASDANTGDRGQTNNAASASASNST

On to `O=C(O)c1cccc(CN2C(=O)/C(=C(\c3ccccc3)c3ccc(Cl)cc3)c3ccccc32)c1`, for which the result in [1], in [5], in data set [6] and in [8] was inactive. This compound also displayed a bioavailability in data set [2] of 33.7%. The same compound gave an AUC(0-inf) in data set [3] of 17500 ng·h/mL. In addition, the results for the AUC(0-t) at 24 h in [4] and in [14] were 28900 ng·h/mL and 17300 ng·h/mL, respectively. In addition, the concentration at 4 h in data set [7] is 3270 ng/mL. In addition, the result with Mus musculus [9], with Mus musculus [10] and in the data set on Mus musculus [16] was Active. The “inhibition (INH)” value on Cytochrome P450 2C9, on Cytochrome P450 2D6, against Cytochrome P450 2C19 and at Cytochrome P450 1A2 was “Not Active” in each case. Besides, the Activity in the data set on Mus musculus [11] was 0.52 mM; in the data set with L6 [15] it was “Dose-dependent effect”; in the data set with L6 [18], “Dose-dependent effect”. The same compound gave a pIC50 in data set [12] of under 4.70. The half-life in [13] is 3.94 h; in [17] it was 4 h. Also, at AMPK alpha2/beta1/gamma1, the pEC50 was 5.92.

By bioavailability is commonly meant dose-corrected exposure relative to a reference, in per cent. Higher therefore signals much systemic uptake. One may read the AUC(0-inf) as the area under the concentration-time curve extrapolated to infinity. Read a high AUC(0-inf) as more exposure. By AUC(0-t) is commonly meant exposure summed from dosing to a finite time, without extrapolation to infinity. The pIC50 is −log10 of the IC50, conventionally taken in molar units. For orientation: pEC50 means −log10 of the EC50, conventionally taken in molar units.
